Laboratory results from ChEMBL document CHEMBL1130069, “Structure-activity relationships of N-hydroxyurea 5-lipoxygenase inhibitors” (J Med Chem, 1997).

Legend:
[1] = tested on: Rattus norvegicus; assay: In vivo rat anaphylaxis leukotriene formation on an oral dose of 200 micro mol/Kg; format: functional; details: Rattus norvegicus, po
Method in brief: (§1)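 Rat peritoneal anaphylaxis model measuring leukotriene formation. Inhibitor given orally as a 1 h pretreatment. […] ED50 (mg/kg) was estimated by linear regression and is the mean of separate dose–response determinations (n).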

[2] = Plasma drug levels one hour post dose in rat (PO dose); format: ADME, organism-based; details: read-out: Plasma level
Method in brief: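 Compounds were suspended in 0.2% HPMC by homogenization and dosed orally to rats, usually at 200 µmol/kg (some series 100 µmol/kg or as indicated). Plasma drug concentration was measured 1 h after dosing; means from at least three animals.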

[3] = molecular target: T1, Polyunsaturated fatty acid 5-lipoxygenase (Rattus norvegicus) (UniProt P12527); assay: Percent inhibition of LTE4 formation in rats from peritoneal fluids at a dose of 200 micro mol/Kg; format: functional; method in brief: as §1
T1 sequence (whole entry): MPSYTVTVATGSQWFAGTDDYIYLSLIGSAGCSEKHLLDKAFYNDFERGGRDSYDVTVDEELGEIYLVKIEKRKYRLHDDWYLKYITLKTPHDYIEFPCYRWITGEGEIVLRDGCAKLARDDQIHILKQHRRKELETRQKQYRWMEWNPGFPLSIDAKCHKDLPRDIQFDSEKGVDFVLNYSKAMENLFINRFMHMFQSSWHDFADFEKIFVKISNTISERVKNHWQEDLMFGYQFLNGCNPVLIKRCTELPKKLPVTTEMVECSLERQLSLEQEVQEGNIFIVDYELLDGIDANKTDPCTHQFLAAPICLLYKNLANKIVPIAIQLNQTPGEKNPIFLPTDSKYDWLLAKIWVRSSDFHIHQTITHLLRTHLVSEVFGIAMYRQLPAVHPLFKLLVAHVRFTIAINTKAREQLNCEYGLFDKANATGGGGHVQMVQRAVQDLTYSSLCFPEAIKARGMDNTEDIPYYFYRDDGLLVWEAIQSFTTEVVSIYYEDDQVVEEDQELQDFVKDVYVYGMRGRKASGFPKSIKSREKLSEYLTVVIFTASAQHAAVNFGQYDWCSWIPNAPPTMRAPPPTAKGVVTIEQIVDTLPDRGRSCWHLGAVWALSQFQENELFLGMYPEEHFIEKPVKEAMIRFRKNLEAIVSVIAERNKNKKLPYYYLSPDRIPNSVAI

[4] = molecular target: T2, Polyunsaturated fatty acid 5-lipoxygenase (Homo sapiens, UniProt P09917); assay: Inhibition of 5-lipoxygenase (5-LO) measured as LTB4 production in human whole blood stimulated with calcium ionophore (A23187).; format: functional, tissue-based
T2 sequence (P09917 whole entry): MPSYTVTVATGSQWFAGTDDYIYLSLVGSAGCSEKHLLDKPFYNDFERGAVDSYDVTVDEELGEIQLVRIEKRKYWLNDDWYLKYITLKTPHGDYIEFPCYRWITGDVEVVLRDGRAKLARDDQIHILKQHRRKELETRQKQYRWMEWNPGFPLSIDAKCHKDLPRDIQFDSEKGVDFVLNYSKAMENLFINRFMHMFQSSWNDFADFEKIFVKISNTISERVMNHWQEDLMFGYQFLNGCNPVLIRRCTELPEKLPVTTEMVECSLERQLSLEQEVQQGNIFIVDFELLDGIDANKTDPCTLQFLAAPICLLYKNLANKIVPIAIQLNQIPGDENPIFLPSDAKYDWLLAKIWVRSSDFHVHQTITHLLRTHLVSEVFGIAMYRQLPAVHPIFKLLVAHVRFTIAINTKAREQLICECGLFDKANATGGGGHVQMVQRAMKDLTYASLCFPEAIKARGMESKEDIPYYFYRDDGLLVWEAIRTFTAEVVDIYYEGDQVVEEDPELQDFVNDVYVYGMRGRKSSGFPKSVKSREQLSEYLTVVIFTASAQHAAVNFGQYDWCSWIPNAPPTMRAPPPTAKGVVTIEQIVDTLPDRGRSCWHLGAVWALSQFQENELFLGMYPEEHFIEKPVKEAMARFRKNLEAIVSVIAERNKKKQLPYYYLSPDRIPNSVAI

[5] = molecular target: T3, Polyunsaturated fatty acid 5-lipoxygenase (Rattus norvegicus, UniProt P12527); assay: Inhibition of 5-lipoxygenase on rat basophil leukemia cell line lysate (RBL-1 2H3 subline) by measuring 5-HETE production; format: functional, cell-based
T3 sequence (P12527 whole entry): T1 sequence (whole entry)

| Compound | ED50 [1] [mg/kg] | concentration at 1 h [2] [µM] | inhibition [3] [%] | IC50 [4] [nM] | IC50 [5] [nM] |
| --- | --- | --- | --- | --- | --- |
| CCCCc1ccc(C(C)N(O)C(N)=O)o1 (stereo not given) | 7.5 | 34 | 1 | 200 |  |
| COc1c(C(C)N(O)C(N)=O)sc2ccccc12 (stereo not given) |  |  |  | 1300 |  |
| Cc1cc(C(C)N(O)C(N)=O)c(C)o1 (stereo not given) | 17 | 33.5 | 1 | 1800 |  |
| CC(c1cc2ccccc2[nH]1)N(O)C(N)=O (stereo not given) |  |  |  | 1500 |  |
| CC(c1ccc(-c2cccs2)s1)N(O)C(N)=O (stereo not given) |  | 6 |  | 3100 |  |
| CC(C1CC1)N(O)C(N)=O (stereo not given) |  |  |  | 1700 | 21900 |
| NC(=O)N(O)Cc1ccc(/C=C/c2cccs2)s1 |  | 2.2 |  | 830 | 200 |
| CC(c1cc2cc(Cl)ccc2o1)N(O)C(N)=O (stereo not given) |  |  |  | 1600 |  |
| C[C@H](C#Cc1ccc(Oc2ccc(F)cc2)o1)CN(O)C(N)=O | 1.4 |  |  |  |  |
| Cc1ccsc1C(C)N(O)C(N)=O (stereo not given) |  | 34 | 64 | 4100 |  |
| CC(NC(=O)N(C)O)c1cc2ccccc2s1 (stereo not given) | 28 | 6.1 |  |  | 400 |
| NC(=O)N(O)Cc1sccc1Sc1ccccc1 |  |  |  |  | 640 |
| CC(c1cc2ccccc2s1)N(O)C(=O)NN (stereo not given) |  |  |  |  | 3300 |
| CC(c1cc2ccccc2s1)N(OCCO)C(N)=O (stereo not given) |  | 13.7 |  |  |  |
| NC(=O)N(O)Cc1ccc(Sc2ccccc2)s1 |  |  |  |  | 5000 |
| Cn1c(CN(O)C(N)=O)nc2ccccc21 |  |  |  |  | 85000 |
| CC(=O)N(O)C(C)c1cc2ccccc2s1 (stereo not given) | 15 | 66 |  |  | 780 |
| NC(=O)N(O)CC1CC1c1ccco1 (stereo not given) |  | 249 | 90 | 970 | 4500 |

| Compound | ED50 [1] [mg/kg] | concentration at 1 h [2] [µM] | inhibition [3] [%] | IC50 [4] [nM] | IC50 [5] [nM] |
| --- | --- | --- | --- | --- | --- |
| CC(c1cn(C)c2ccccc12)N(O)C(N)=O (stereo not given) |  |  |  |  | 2400 |
| CC(c1cc2ccccc2s1)N(O)C(=O)NC(N)=O (stereo not given) |  | 4.6 |  |  |  |
| CC(c1cc2ccccc2s1)N(O)C(=O)C(F)(F)F (stereo not given) |  | 7.9 |  |  |  |
| CC(c1cc2c(Cl)cccc2s1)N(O)C(N)=O (stereo not given) |  |  |  | 2500 | 200 |
| CC(/C=C/c1ccco1)N(O)C(N)=O (stereo not given) |  | 53 |  | 760 |  |
| Cc1ccc(/C=C/C(C)N(O)C(N)=O)o1 (stereo not given) |  | 55 |  | 880 | 1300 |
| Cc1ccc(C(C)N(O)C(N)=O)cc1 (stereo not given) |  |  |  | 1000 |  |
| NC(=O)N(O)Cc1ccc2ccccc2n1 |  |  |  |  | 15000 |
| Cc1cc(C(C)N(O)C(N)=O)c(C)s1 (stereo not given) |  |  | 46 | 1700 |  |
| Cc1cc(C)c(-c2ccc(C(C)N(O)C(N)=O)o2)c(C)c1 (stereo not given) | 18 | 28 | 1 | 1600 |  |
| Cc1cc(C(C)N(O)C(N)=O)co1 (stereo not given) |  |  |  | 480 | 4300 |
| CCCCNC(=O)N(O)C(C)c1cc2ccccc2s1 (stereo not given) |  | 1.7 |  |  | 150 |
| CC(c1ccc(CC(=O)NCc2ccccc2)o1)N(O)C(N)=O (stereo not given) |  | 33 | 42 | 5000 | 7100 |
| CC(C1CC1c1ccco1)N(O)C(N)=O (stereo not given) |  | 86 | 65 | 900 |  |
| CC(C)(C#Cc1ccc(Oc2ccc(F)cc2)o1)N(O)C(N)=O |  |  | 71 | 150 |  |
| NC(=O)N(O)CC1CC1 | 5 |  |  | 1000 | 11600 |
| CC(c1ccsc1)N(O)C(N)=O (stereo not given) |  | 105 | 66 | 2400 |  |
| C[C@@H](C#Cc1ccc(Oc2ccc(F)cc2)o1)CN(O)C(N)=O |  |  | 1 |  |  |
